The values below come from ChEMBL document CHEMBL1212784, “Structure-microbicidal activity relationship of synthetic fragments derived from the antibacterial alpha-helix of human lactoferrin” (2010).

Assay [1] deals with Candida albicans. Description: Antimicrobial activity against Candida albicans ATCC […] at 65.4 uM within 5 mins. The format is functional, ATCC 64549. A digest of the protocol: (§1)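 Killing kinetics in Bactopeptone with 62.7 μM or 65.4 μM peptide against ~2 × 10^5 cells/ml; samples taken immediately after mixing and at 5, 10, 30, 60 and 120 min, serially diluted and plated for viable counts; percent of inoculum killed; duplicates.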

The nature of assay [2]: Antimicrobial activity against Escherichia coli O6 K5 incubation in bactopeptone. The format is functional. A digest of the protocol: (§2)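 Microplate killing assay in 1% Bactopeptone (pH 7.0). Log-phase organisms (BHI overnight, 2 h subculture, 37°C, washed), final ~2 × 10^5 cells/ml, with twofold peptide dilutions, 37°C humid chamber 2 h (or 20 h where stated). 5 μl drops plated on blood agar overnight; MMC99 = lowest concentration giving ≥99% inoculum reduction; duplicates.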

The test system of assay [3] is Staphylococcus aureus. Description: Antimicrobial activity against Staphylococcus aureus 1800 (CCUG 1800) incubation in bactopeptone. The format is functional. In outline: as §2
For assay [4], the system named is Candida albicans. Description: Antimicrobial activity against Candida albicans ATCC […] incubation in bactopeptone. The format is functional. The settings on record: ATCC 64549. A digest of the protocol:
as §2

Assay [5] has as its system Staphylococcus aureus. Description: Antimicrobial activity against Staphylococcus aureus 1800 (CCUG 1800) at 62.7 uM within 30 mins. As to conditions: in the assay text read “65.4 uM” for “62.7 uM”. The format is functional. In outline:
as §1

Assay [6] deals with Staphylococcus epidermidis. Description: Antimicrobial activity against Staphylococcus epidermidis CCUG 18000A using in brain heart infusion medium(dil) after 2 hrs at 25 ug/ml. The format is functional. In outline:
(§3)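 Single-concentration screen: log-phase organisms (~2 × 10^5 cells/ml) incubated 2 h at 37°C in diluted BHI (1/100 of 3.4%, pH 6.7 to 6.9) with 25 μg/ml peptide (10 μg/ml for E. coli O6 and C. albicans); viable counts on blood agar; scored as ≥99% killed or not; duplicates.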

The subject of assay [7] is Escherichia coli. Description: Antimicrobial activity against Escherichia coli O14 using in brain heart infusion medium(dil) after 2 hrs at 25 ug/ml. The format is functional. A digest of the protocol:
as §3

The subject of assay [8] is Candida albicans. Description: Antimicrobial activity against Candida albicans ATCC […] using in brain heart infusion medium(dil) after 2 hrs at 10 ug/ml. The format is functional, ATCC 64549. A digest of the protocol: as §3
The test system of assay [9] is Escherichia coli. Description: Antimicrobial activity against Escherichia coli O6 using in brain heart infusion medium(dil) after 2 hrs at 10 ug/ml. The format is functional. In outline: as §3
Assay [10] deals with Pseudomonas aeruginosa. Description: Antimicrobial activity against Pseudomonas aeruginosa CCUG 551 using in brain heart infusion medium(dil) after 2 hrs at 25 ug/ml. The format is functional. In outline: as §3
The test system of assay [11] is Enterococcus faecalis. Description: Antimicrobial activity against Enterococcus faecalis ATCC 19433 using in brain heart infusion medium(dil) after 2 hrs at 25 ug/ml. The format is functional. In outline:
as §3

The test system of assay [12] is Klebsiella pneumoniae. Description: Antimicrobial activity against Klebsiella pneumoniae CCUG 9997 using in brain heart infusion medium(dil) after 2 hrs at 25 ug/ml. The format is functional. A digest of the protocol:
as §3

Assay [13] has as its system Staphylococcus aureus. Description: Antimicrobial activity against Staphylococcus aureus 1800 (CCUG 1800) using in brain heart infusion medium(dil) after 2 hrs at 25 ug/ml. The format is functional. In outline:
as §3

Assay [14] relates to Candida albicans. Description: Antimicrobial activity against Candida albicans ATCC […] at 62.7 uM within 5 mins. The format is functional, ATCC 64549. A digest of the protocol:
as §1

Assay [15] concerns Staphylococcus aureus. Description: Antimicrobial activity against Staphylococcus aureus 1800 (CCUG 1800) at 65.4 uM within 10 mins. The format is functional. As to conditions: in the assay text read “62.7 uM” for “65.4 uM”. In outline: as §1
For assay [16], the system named is Staphylococcus aureus. Description: Antimicrobial activity against Staphylococcus aureus 1800 (CCUG 1800) after 20 hrs incubation in bactopeptone. The format is functional. In outline: as §2
Assay [17] concerns Candida albicans. Description: Antimicrobial activity against Candida albicans ATCC […] after 20 hrs incubation in bactopeptone. The format is functional. As to conditions: ATCC 64549, 20 h. In outline: as §2
The subject of assay [18] is Candida albicans. Description: Antimicrobial activity against Candida albicans ATCC […] after 2 hrs incubation in bactopeptone. The format is functional. As to conditions: ATCC 64549, 2 h. A digest of the protocol: as §2
Assay [19] in a line: Antimicrobial activity against Escherichia coli O6 K5 after 2 hrs incubation in bactopeptone. The format is functional. The settings on record: K5, 2 h. A digest of the protocol: as §2
Assay [20] has as its system Staphylococcus aureus. Description: Antimicrobial activity against Staphylococcus aureus 1800 (CCUG 1800) after 2 hrs incubation in bactopeptone. The format is functional. A digest of the protocol: as §2
Assay [21] is described as follows: Antimicrobial activity against Escherichia coli O6 K5 after 20 hrs incubation in bactopeptone. The format is functional. As to conditions: K5, 20 h. In outline: as §2

In brackets after ≈: the same amount, converted by molar mass. Positions of bridges follow the written chain, without caps; N, C: chain ends. Residues, ends and D or L forms follow the SMILES beside them.

What is called MIC99 is an inhibitory concentration at the 99% level, which refers to growth in some studies and to a panel of isolates in others. Read a low MIC99 as higher susceptibility. On to `CC[C@H](C)[C@H](NC(=O)[C@@H]1CSSC[C@H](NC(=O)[C@H](CCCCN)NC(=O)[C@@H](NC(=O)[C@H](C)NC(=O)[C@H](CCC(=O)O)NC(C)=O)[C@@H](C)O)C(=O)N[C@@H](Cc2ccccc2)C(=O)N[C@@H](CCC(N)=O)C(=O)N[C@@H](Cc2c[nH]c3ccccc23)C(=O)N[C@@H](CCC(N)=O)C(=O)N[C@@H](CCCNC(=N)N)C(=O)N[C@@H](CC(N)=O)C(=O)N[C@@H](CCSC)C(=O)N[C@@H](CCCNC(=N)N)C(=O)N[C@@H](CCCCN)C(=O)N[C@@H](C(C)C)C(=O)N[C@@H](CCCNC(=N)N)C(=O)NCC(=O)N2CCC[C@H]2C(=O)N2CCC[C@H]2C(=O)N[C@@H](C(C)C)C(=O)N[C@@H](CO)C(=O)N1)C(=O)N[C@@H](CCCCN)C(=O)N[C@@H](CCCNC(=N)N)C(N)=O` (Ac-EATKCFQWQRNMRKVRGPPVSCIKR-NH2; disulfide 5-22), for which the Activity in assay [1] is given as greater than 90%; in [5], 80%. The MIC99 in [2] was 50 µg/mL (≈ 16.3 µM); in assay [3] it was 50 µg/mL (≈ 16.3 µM); in assay [4], 200 µg/mL (≈ 65.4 µM).
On to H-ATKCFQWQRNMRKVR-OH, for which the Activity result in assay [6], in [7], in [8], in [9], in assay [10] and in assay [11] was “>=99%” each time. Further, the Activity result in [12] and in assay [13] was “>=99%” each time.
For the compound H-CFAWQRAMRKVR-OH, the MIC99 in [2] came to 25 µg/mL; in assay [3] it was 50 µg/mL; in [4] it was 25 µg/mL. In addition, the Activity was 99% in [14] and 90% in assay [15].
Take H-CFQWQRNMRKVR-OH: the MIC99 in assay [2] was 100 µg/mL; in assay [3], greater than 100 µg/mL; in [16], greater than 100 µg/mL; in assay [17] it was 100 µg/mL; in assay [18], greater than 200 µg/mL; in assay [4], 50 µg/mL. Further, the MIC99 in assay [19] is 100 µg/mL; in [20] it was greater than 100 µg/mL; in [21], 50 µg/mL. In addition, the Activity entry in assay [6], in [7], in assay [8], in assay [9], in assay [10] and in assay [11] was “>=99%” throughout. Moreover, the figures for the Activity in [12] and in assay [13] were less than 99% and “>=99%”, respectively.
As to H-EATKCFQWQRNMRKVR-OH, the Activity result in assay [6] is on record as “>=99%”; in assay [7], less than 99%; in [8], less than 99%; in assay [9], “>=99%”; in [10] it was less than 99%; in [11], “>=99%”. Besides, the Activity in assay [12] is recorded as less than 99%; in assay [13], “>=99%”.
Regarding H-FQWQRNMRKVR-OH, the Activity in assay [6], in assay [7], in assay [8], in assay [9], in assay [10] and in assay [11] was less than 99% in each case. Besides, the Activity result in assay [12] and in assay [13] was “>=99%” in each case.
With H-KCFQWQRNMRKVR-OH, the Activity result in assay [6], in assay [7], in assay [8], in assay [9], in assay [10] and in [11] was “>=99%” in each case. Also, the Activity entry in [12] and in assay [13] was “>=99%” in each case. Besides, the MIC99 in assay [16] was determined as 50 µg/mL; in [17] it was 50 µg/mL; in [18], 200 µg/mL; in assay [19] it was 25 µg/mL; in [20] it was 25 µg/mL; in [21] it was 12 µg/mL.
Turning to H-PEATKCFQWQRNMRKVR-OH, the Activity entry in [6] is given as “>=99%”; in [7], less than 99%; in assay [8], less than 99%; in assay [9], less than 99%; in assay [10], less than 99%; in assay [11], “>=99%”. Moreover, the Activity is given as less than 99% in [12] and “>=99%” in assay [13].
H-QPEATKCFQWQRNMRKVR-OH: the Activity in [6] was less than 99%; in assay [7], less than 99%; in assay [8], less than 99%; in assay [9], less than 99%; in assay [10], less than 99%; in assay [11], “>=99%”. For the same compound, the Activity in assay [12] is on record as less than 99%; in [13] it was “>=99%”.
Turning to H-QWQRNMRKVR-OH, the Activity in assay [6], in [7], in assay [8], in [9], in [10] and in [11] was less than 99% in each case. Also, the Activity in assay [12] and in assay [13] was less than 99% each time.
With H-TKCFQWQRNMRKVR-OH, the Activity entry in assay [6], in assay [7], in assay [8], in assay [9], in assay [10] and in assay [11] was “>=99%” in each case. The Activity entry in [12] and in assay [13] was “>=99%” in each case. Further, the MIC99 in [16] is 100 µg/mL; in assay [17], 50 µg/mL; in assay [18] it was greater than 200 µg/mL; in assay [19], 50 µg/mL; in assay [20], 50 µg/mL; in [21] it was 25 µg/mL.
